The record followed here is PMC11579378 (Scientific Reports, 2024).

Where no end group is shown, it is not given here.

For this experiment, the target named is ACE1 (Homo sapiens, UniProt P12821). Kind of experiment: In vitro ACE1 inhibition assay. It is filed as biochemical. The procedure, abridged: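 Commercial WST colorimetric kit, run per the manufacturer's instructions. Test peptides were diluted in PBS to 0.01–100 µM and mixed with substrate buffer and enzyme working solution, then incubated 1 h at 37 °C. Indicator working solution was added for 5 min at room temperature, and absorbance was read at 450 nm. Blanks with and without enzyme were included. Assays were run in triplicate, and IC50 was obtained by nonlinear regression of inhibition against concentration.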
Sequence of ACE1 (P12821 30-1306): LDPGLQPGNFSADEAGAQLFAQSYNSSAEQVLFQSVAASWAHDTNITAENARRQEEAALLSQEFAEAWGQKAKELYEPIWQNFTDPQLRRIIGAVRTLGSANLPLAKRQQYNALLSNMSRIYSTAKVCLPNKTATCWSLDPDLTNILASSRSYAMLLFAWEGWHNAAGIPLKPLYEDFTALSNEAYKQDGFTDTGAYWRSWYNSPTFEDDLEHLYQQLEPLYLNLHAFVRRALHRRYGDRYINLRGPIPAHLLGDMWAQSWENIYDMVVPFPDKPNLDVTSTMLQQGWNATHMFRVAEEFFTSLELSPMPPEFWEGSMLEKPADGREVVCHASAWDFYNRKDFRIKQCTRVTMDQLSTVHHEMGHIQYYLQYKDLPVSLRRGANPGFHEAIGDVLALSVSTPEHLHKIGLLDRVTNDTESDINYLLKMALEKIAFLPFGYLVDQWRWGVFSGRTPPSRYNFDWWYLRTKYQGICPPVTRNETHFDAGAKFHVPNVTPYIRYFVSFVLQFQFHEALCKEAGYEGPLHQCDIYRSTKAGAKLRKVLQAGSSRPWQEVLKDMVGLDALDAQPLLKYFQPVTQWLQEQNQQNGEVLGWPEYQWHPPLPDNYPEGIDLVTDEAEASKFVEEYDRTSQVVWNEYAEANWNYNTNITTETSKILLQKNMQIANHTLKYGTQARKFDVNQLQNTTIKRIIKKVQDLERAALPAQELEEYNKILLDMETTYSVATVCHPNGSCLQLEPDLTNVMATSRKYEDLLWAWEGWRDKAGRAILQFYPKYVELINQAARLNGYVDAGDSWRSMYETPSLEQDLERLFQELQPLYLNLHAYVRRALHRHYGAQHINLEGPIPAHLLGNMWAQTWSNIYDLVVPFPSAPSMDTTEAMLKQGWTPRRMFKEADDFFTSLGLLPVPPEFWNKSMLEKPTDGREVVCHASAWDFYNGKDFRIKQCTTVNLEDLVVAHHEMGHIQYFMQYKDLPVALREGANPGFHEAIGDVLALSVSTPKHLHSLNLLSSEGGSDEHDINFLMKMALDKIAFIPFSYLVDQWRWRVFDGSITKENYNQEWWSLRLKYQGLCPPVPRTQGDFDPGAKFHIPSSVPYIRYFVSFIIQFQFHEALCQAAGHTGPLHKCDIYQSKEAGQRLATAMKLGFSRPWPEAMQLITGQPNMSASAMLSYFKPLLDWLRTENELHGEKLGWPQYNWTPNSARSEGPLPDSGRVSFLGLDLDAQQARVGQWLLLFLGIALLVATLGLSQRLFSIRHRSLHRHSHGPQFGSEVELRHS

For the compound `CC(C)C[C@H](NC(=O)[C@H](Cc1ccccc1)NC(=O)[C@H](CCCCN)NC(=O)[C@H](Cc1ccccc1)NC(=O)[C@H](CC(N)=O)NC(=O)[C@@H](NC(=O)[C@@H]1CCCN1)C(C)C)C(=O)N[C@@H](CO)C(=O)N[C@@H](Cc1cnc[nH]1)C(=O)O` [Hp-F, Hemopressin-F], the midpoint of inhibition, the IC50, lay at 6.22 ± 0.44 µM.

With `CC(C)C[C@H](NC(=O)[C@H](CC(C)C)NC(=O)[C@H](CCCCN)NC(=O)[C@H](Cc1ccccc1)NC(=O)[C@H](CC(N)=O)NC(=O)[C@@H](NC(=O)[C@@H]1CCCN1)C(C)C)C(=O)N[C@@H](CO)C(=O)N[C@@H](Cc1c[nH]cn1)C(=O)O` [Hp-L, Hemopressin-L], the 50% inhibitory concentration (IC50) is 3.86 ± 0.87 µM.

Turning to “RVDPVNFKFLSH [RVD-Hp-F, RVD-Hemopressin-F]”, the IC50 came out at 12.4 ± 2.92 µM.

For “RVDPVNFKLLSH [RVD-Hp-L, RVD-Hemopressin-L]”, 2.52 ± 0.11 µM corresponded to half-maximal inhibition (IC50).

VDPVNFKFLSH [VD-Hp-F, VD-Hemopressin-F] had an IC50 of 10.8 ± 0.79 µM.

Compound VDPVNFKLLSH [VD-Hp-L, VD-Hemopressin-L] registered an IC50 of 4.54 ± 0.83 µM.
